Test results taken from ChEMBL document CHEMBL4330063, “New naphthopyran analogues of LY290181 as potential tumor vascular-disrupting agents” (Eur J Med Chem, 2019).
Blank lines part the entries; values can stand above or below the compound they belong to. Calls of active or inactive are those of the source. No cut-off for these calls is given here.

How the values were obtained:
HT-29 [1] = assay: Cell cycle arrest in human HT-29 cells assessed as accumulation of cells at S phase at 100 nM after 24 hrs by propidium iodide staining-based flow cytometric analysis (reference value: 12.3 +/- 0.4%); format: functional
HT-29 [2] = assay: Cell cycle arrest in human HT-29 cells assessed as accumulation of cells at G2/M phase at 250 nM after 24 hrs by propidium iodide staining-based flow cytometric analysis (reference value: 11.4 +/- 1.4%); format: functional
PANC-1 = assay: Antiproliferative activity against human PANC1 cells after 72 hrs by MTT assay; format: functional, cell-based; conditions: PANC-1, 72 h
Procedure, shortened: (§1)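 MTT read-out after 72 h of continuous exposure. Viability is expressed as percentage of viable cells relative to untreated controls. IC50 comes from dose-response curves. Values are means±SD of four independent experiments (two for some entries). DMSO was below 1%, with vehicle controls at equal DMSO. Precipitation was excluded spectrometrically and microscopically.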

HT-29 [3] = assay: Cell cycle arrest in human HT-29 cells assessed as accumulation of cells at S phase at 350 nM after 24 hrs by propidium iodide staining-based flow cytometric analysis (reference value: 12.3 +/- 0.4%); format: functional
Chorioallantoic membrane [4] = assay: Antiangiogenic activity in Leghorn chicken embryo chorioallantoic membrane assessed as disruption of smaller blood vessels at 5 nmol after 24 hrs by light microscopic analysis; format: functional, tissue-based; conditions: Gallus gallus
Procedure, shortened: (§2)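 Fertilized chicken eggs, CAM assay. Compound was applied topically into a small silicon foil ring placed on the CAM. The membrane and its extraembryonal blood vessels were monitored over 24 h, with observations at 6 h and 24 h post application.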

HT-29 [5] = assay: Cell cycle arrest in human HT-29 cells assessed as accumulation of cells at G2/M phase after 24 hrs by propidium iodide staining-based flow cytometric analysis; format: functional
Chorioallantoic membrane [6] = assay: Antiangiogenic activity in Leghorn chicken embryo chorioallantoic membrane assessed as effect on blood vessel length at 5 nmol after 6 hrs by light microscopic analysis; format: functional, tissue-based; conditions: Gallus gallus; procedure, shortened: as §2
[7] = Antiproliferative activity against human KB-V1/Vbl cells after 72 hrs by MTT assay; format: functional, cell-based; procedure, shortened: as §1
Chorioallantoic membrane [8] = assay: Antiangiogenic activity in Leghorn chicken embryo chorioallantoic membrane assessed as induction of hemorrhages at 5 nmol after 6 hrs by light microscopic analysis; format: functional, tissue-based; conditions: Gallus gallus; procedure, shortened: as §2
HT-29 [9] = assay: Cell cycle arrest in human HT-29 cells assessed as accumulation of cells at G1 phase at 350 nM after 24 hrs by propidium iodide staining-based flow cytometric analysis (reference value: 75.1 +/- 1.1%); format: functional
518A2 [10] = assay: Induction of cell cycle arrest in human 518A2 cells; format: functional, cell-based
EA.hy 926 = assay: Antiproliferative activity against human EAhy926 cells after 72 hrs by MTT assay; format: functional, cell-based; conditions: EA.hy 926, 72 h; procedure, shortened: as §1
Chorioallantoic membrane [11] = assay: Antiangiogenic activity in Leghorn chicken embryo chorioallantoic membrane assessed as induction of hemorrhages at 5 nmol after 24 hrs by light microscopic analysis; format: functional, tissue-based; conditions: Gallus gallus; procedure, shortened: as §2
HT-29 [12] = assay: Cell cycle arrest in human HT-29 cells assessed as accumulation of cells at sub G1 phase at 100 nM after 24 hrs by propidium iodide staining-based flow cytometric analysis (reference value: 1.2 +/- 0.3%); format: functional
518A2 [13] = assay: Antiproliferative activity against human 518A2 cells after 72 hrs by MTT assay; format: functional, cell-based; conditions: for IC50: 518A2, 72 h; procedure, shortened: as §1
HT-29 [14] = assay: Cell cycle arrest in human HT-29 cells assessed as accumulation of cells at G1 phase at 250 nM after 24 hrs by propidium iodide staining-based flow cytometric analysis (reference value: 75.1 +/- 1.1%); format: functional
HCT-116 = assay: Antiproliferative activity against human HCT116 cells after 72 hrs by MTT assay; format: functional, cell-based; conditions: HCT-116, 72 h; procedure, shortened: as §1
Chorioallantoic membrane [15] = assay: Antiangiogenic activity in Leghorn chicken embryo chorioallantoic membrane assessed as reduction in diameter of main blood vessel at 5 nmol after 24 hrs by light microscopic analysis; format: functional, tissue-based; conditions: Gallus gallus; procedure, shortened: as §2
[16] = Antiproliferative activity against human MCF7/Topo cells after 72 hrs by MTT assay; format: functional, cell-based; procedure, shortened: as §1
518A2 [17] = assay: Induction of apoptosis in human 518A2 cells assessed as accumulation at subG1 phase; format: functional, cell-based
Chorioallantoic membrane [18] = assay: Antiangiogenic activity in Leghorn chicken embryo chorioallantoic membrane assessed as reduction in blood vessel area at 5 nmol after 6 hrs by light microscopic analysis relative to control; format: functional, tissue-based; conditions: Gallus gallus
Procedure, shortened: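 The CAM assay was run with topical application into a silicon foil ring atop the CAM of fertilized chicken eggs. Area covered by blood vessels was quantified by fractal analysis relative to control.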

HT-29 [19] = assay: Antiproliferative activity against human HT-29 cells after 72 hrs by MTT assay; format: functional, cell-based; conditions: HT-29, 72 h; procedure, shortened: as §1
DLD-1 = assay: Antiproliferative activity against human DLD1 cells after 72 hrs by MTT assay; format: functional, cell-based; conditions: DLD-1, 72 h; procedure, shortened: as §1
[20] = Antiproliferative activity against human A2780cis cells after 72 hrs by SRB assay; format: functional, cell-based
Procedure, shortened: (§3)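 Ovarian A2780 and cisplatin-resistant A2780cis cells were exposed for 72 h and stained with SRB. IC50 comes from dose-response curves, as means±SD of three independent experiments. Final DMSO was below 1%, with matched vehicle controls.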

HT-29 [21] = assay: Cell cycle arrest in human HT-29 cells assessed as accumulation of cells at G1 phase at 100 nM after 24 hrs by propidium iodide staining-based flow cytometric analysis (reference value: 75.1 +/- 1.1%); format: functional
A2780 = assay: Antiproliferative activity against human A2780 cells after 72 hrs by SRB assay; format: functional, cell-based; conditions: A2780, 72 h; procedure, shortened: as §3
Chorioallantoic membrane [22] = assay: Antiangiogenic activity in Leghorn chicken embryo chorioallantoic membrane assessed as disruption of smaller blood vessels at 5 nmol after 6 hrs by light microscopic analysis; format: functional, tissue-based; conditions: Gallus gallus; procedure, shortened: as §2
HT-29 [23] = assay: Cell cycle arrest in human HT-29 cells assessed as accumulation of cells at sub G1 phase at 250 nM after 24 hrs by propidium iodide staining-based flow cytometric analysis (reference value: 1.2 +/- 0.3%); format: functional
HT-29 [24] = assay: Cell cycle arrest in human HT-29 cells assessed as accumulation of cells at G2/M phase at 350 nM after 24 hrs by propidium iodide staining-based flow cytometric analysis (reference value: 11.4 +/- 1.4%); format: functional
HT-29 [25] = assay: Cell cycle arrest in human HT-29 cells assessed as accumulation of cells at G2/M phase at 100 nM after 24 hrs by propidium iodide staining-based flow cytometric analysis (reference value: 11.4 +/- 1.4%); format: functional
HT-29 [26] = assay: Cell cycle arrest in human HT-29 cells assessed as accumulation of cells at sub G1 phase at 350 nM after 24 hrs by propidium iodide staining-based flow cytometric analysis (reference value: 1.2 +/- 0.3%); format: functional
HT-29 [27] = assay: Cell cycle arrest in human HT-29 cells assessed as accumulation of cells at S phase at 250 nM after 24 hrs by propidium iodide staining-based flow cytometric analysis (reference value: 12.3 +/- 0.4%); format: functional

SMILES: N#CC1=C(N)Oc2c(cc(Cl)c3ccccc23)C1c1cc(F)cc(F)c1 (stereo unspecified)
Activity (HT-29 [1]): 19.6%
Activity (HT-29 [2]): 90.3%
IC50 (PANC-1): 0.0927 µM
Activity (HT-29 [3]): 2.2%
Activity (Chorioallantoic membrane [4]): inactive
Activity (HT-29 [5]): Dose-dependent effect
Activity (Chorioallantoic membrane [6]): inactive
IC50 [7]: 0.092 µM
Activity (Chorioallantoic membrane [8]): Active
Activity (HT-29 [9]): 1.6%
Activity (518A2 [10]): inactive
IC50 (EA.hy 926): 0.0678 µM
Activity (Chorioallantoic membrane [11]): inactive
Activity (HT-29 [12]): 3.3%
Activity (518A2 [13]): Dose-dependent effect
IC50 (518A2 [13]): 0.0241 µM
Activity (HT-29 [14]): 3%
IC50 (HCT-116): 0.091 µM
Activity (Chorioallantoic membrane [15]): Active
IC50 [16]: 0.0798 µM
Activity (518A2 [17]): Active
Activity (Chorioallantoic membrane [18]): inactive
IC50 (HT-29 [19]): 0.102 µM
IC50 (DLD-1): 0.0984 µM
IC50 [20]: 0.155 µM
Activity (HT-29 [21]): 52%
IC50 (A2780): 0.104 µM
Activity (Chorioallantoic membrane [22]): Active
Activity (HT-29 [23]): 4.5%
Activity (HT-29 [24]): 90.3%
Activity (HT-29 [25]): 25%
Activity (HT-29 [26]): 3.5%
Activity (HT-29 [27]): 2.3%

SMILES: CSc1ccc(C2C(C#N)=C(N)Oc3c2ccc2ccccc32)cc1 (stereo unspecified)
Activity (518A2 [13]): Dose-dependent effect
IC50 (518A2 [13]): 1.98 µM
IC50 (HT-29 [19]): 1.1 µM
IC50 [20]: 0.43 µM
IC50 (A2780): 0.363 µM

SMILES: N#CC1=C(N)Oc2c(ccc3ccccc23)C1c1cccc(S(F)(F)(F)(F)F)c1 (stereo unspecified)
Activity (518A2 [13]): Dose-dependent effect
IC50 (518A2 [13]): 0.505 µM
IC50 (HT-29 [19]): 0.57 µM
IC50 [20]: 0.265 µM
IC50 (A2780): 0.188 µM

SMILES: N#CC1=C(N)Oc2c(ccc3ccccc23)C1c1ccc(S(F)(F)(F)(F)F)cc1 (stereo unspecified)
Activity (518A2 [13]): Dose-dependent effect
IC50 (518A2 [13]): 7.13 µM
IC50 (HT-29 [19]): 9.97 µM
IC50 [20]: 5.58 µM
IC50 (A2780): 5.16 µM

SMILES: COc1cc(C2C(C#N)=C(N)Oc3c2ccc2ccccc32)ccc1OCc1ccccc1 (stereo unspecified)
Activity (518A2 [13]): Dose-dependent effect
IC50 (518A2 [13]): 1.66 µM
IC50 (HT-29 [19]): 5.82 µM
IC50 [20]: 2.34 µM
IC50 (A2780): 2.15 µM

SMILES: N#CC1=C(N)Oc2c(ccc3ccccc23)C1c1ccc(C#N)cc1 (stereo unspecified)
Activity (518A2 [13]): Dose-dependent effect
IC50 (518A2 [13]): 0.939 µM
IC50 (HT-29 [19]): 1.23 µM
IC50 [20]: 0.774 µM
IC50 (A2780): 0.759 µM

SMILES: COc1c(Br)cc(C2C(C#N)=C(N)Oc3c2cc(Cl)c2ccccc32)cc1Br (stereo unspecified)
Activity (518A2 [13]): Dose-dependent effect
IC50 (518A2 [13]): 0.144 µM
IC50 (HT-29 [19]): 0.188 µM
IC50 [20]: 0.168 µM
IC50 (A2780): 0.16 µM

More lines, main results first:

IC50 (PANC-1): 0.0549 µM
IC50 (HCT-116): 0.0735 µM
IC50 (HT-29 [19]): 0.0673 µM
IC50 (DLD-1): 0.0694 µM
IC50 (A2780): 0.0499 µM
SMILES: N#CC1=C(N)Oc2c(cc(Cl)c3ccccc23)C1c1cccc(C#N)c1 (stereo unspecified)
Activity (HT-29 [1]): 16.1%
Activity (HT-29 [2]): 40.9%
Activity (HT-29 [3]): 8.5%
Activity (Chorioallantoic membrane [4]): inactive
Activity (HT-29 [5]): Dose-dependent effect
Activity (Chorioallantoic membrane [6]): inactive
IC50 [7]: 0.0559 µM
Activity (Chorioallantoic membrane [8]): Active
Activity (HT-29 [9]): 13%
Activity (518A2 [10]): inactive
IC50 (EA.hy 926): 0.0786 µM
Activity (Chorioallantoic membrane [11]): inactive
Activity (HT-29 [12]): 19.8%
Activity (518A2 [13]): Dose-dependent effect
IC50 (518A2 [13]): 0.0605 µM
Activity (HT-29 [14]): 22.2%
Activity (Chorioallantoic membrane [15]): Active
IC50 [16]: 0.0581 µM
Activity (518A2 [17]): Active
Activity (Chorioallantoic membrane [18]): inactive
IC50 [20]: 0.0567 µM
Activity (HT-29 [21]): 51.7%
Activity (Chorioallantoic membrane [22]): Active
Activity (HT-29 [23]): 27.8%
Activity (HT-29 [24]): 51.6%
Activity (HT-29 [25]): 12.3%
Activity (HT-29 [26]): 27%
Activity (HT-29 [27]): 9.1%

IC50 (HT-29 [19]): 1.54 µM
IC50 (A2780): 1.07 µM
SMILES: CSc1ccc(C2C(C#N)=C(N)Oc3c2cc(Cl)c2ccccc32)cc1 (stereo unspecified)
Activity (518A2 [13]): Dose-dependent effect
IC50 (518A2 [13]): 1.35 µM
IC50 [20]: 1.29 µM

IC50 (HT-29 [19]): 2.03 µM
IC50 (A2780): 0.912 µM
SMILES: N#CC1=C(N)Oc2c(cc(Cl)c3ccccc23)C1c1ccccc1Cl (stereo unspecified)
Activity (518A2 [13]): Dose-dependent effect
IC50 (518A2 [13]): 9.91 µM
IC50 [20]: 0.973 µM

IC50 (HT-29 [19]): 1.59 µM
IC50 (A2780): 1.44 µM
SMILES: N#CC1=C(N)Oc2c(cc(Cl)c3ccccc23)C1c1ccc(C#N)cc1 (stereo unspecified)
Activity (518A2 [13]): Dose-dependent effect
IC50 (518A2 [13]): 0.753 µM
IC50 [20]: 1.41 µM

IC50 (HT-29 [19]): 0.245 µM
IC50 (A2780): 0.155 µM
SMILES: N#CC1=C(N)Oc2c(cc(Cl)c3ccccc23)C1c1cccc(Br)c1 (stereo unspecified)
Activity (518A2 [13]): Dose-dependent effect
IC50 (518A2 [13]): 0.229 µM
IC50 [20]: 0.166 µM
